Measured values: paper PMC12236005 (Journal of Nanobiotechnology, 2025)

How the values were obtained:
H9c2 cells [1] = assay: Apoptosis by flow cytometry, Annexin V-PI staining; format: cell-based; settings: H9c2 + H2O2, 24 h treatment, n = 3
H2O2 treated H9c2 cells [2] = assay: Intracellular ONOO-/RNS, O58 probe; format: cell-based; settings: 4 h treatment, n = 5
Method in brief: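 H9c2 cells (high-glucose DMEM, 10% FBS) were seeded and grown 24 h, then treated 4 h. Cells were stained with BBoxiProbe O58 for ONOO−, imaged by fluorescence microscopy, and mean fluorescence intensity was quantified. n = 5.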

H9c2 cells [3] = assay: Cell protection under H2O2, CCK-8; format: cell-based; settings: 10 µM equivalent of PBA or/and ISN, 500 µM H2O2, 24 h, n = 5
Method in brief: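 H9c2 cells (high-glucose DMEM, 10% FBS) seeded at 5 × 10^3/well and grown 24 h. Medium then replaced with treatments at 10 µM PBA and/or ISN equivalent, followed by 500 µM H2O2, with PBS as control. After 24 h, cells were given fresh medium containing 10% CCK-8 for 4 h. Supernatant absorbance was read at 450 nm to calculate viability.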

H2O2-treated H9c2 cells = assay: Mitochondria-related cell injury probes; format: cell-based; settings: 6 h treatment, n = 5; for mitochondrial membrane potential: JC-10 probe
Method in brief: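 H9c2 cells were seeded and grown 24 h, then treated for 6 h and stained with JC-10. Fluorescence images were taken, and membrane potential was expressed as the ratio of red to green fluorescence intensity. n = 5.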

HUVECs [4] = assay: HUVEC tube formation assay; format: cell-based, human; settings: H2O2-treated HUVECs on Matrigel, 6 h; n = 5
Method in brief: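 HUVECs (2.5 × 10^4 per well) seeded on Matrigel-coated wells with test compound and incubated 6 h. Bright-field images from five random fields scored for tube length, branching length and junction number. n = 5.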

DPPH assay = settings: PDCs 0-200 µM, DPPH 500 µM, 30 min in darkness, absorbance 517 nm; n = 3
Method in brief: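 DPPH solution (500 µM before mixing) was combined with PDC solutions at 0, 5, 10, 25, 50, 100 and 200 µM and kept 30 min in darkness. Absorbance was read at 517 nm and scavenged DPPH calculated. Mean ± SEM, n = 3.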

[5] = DLS and TEM of self-assembled nanoaggregates; format: physicochemical; settings: self-assembly in aqueous solution; TEM images and DLS
[6] = In vivo distribution of Cy5.5-labeled PDCs; parameters: species or system mice
Method in brief: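 Male C57BL/6 mice (10-week-old), sham or MI, received Cy5.5-labelled PDCs by tail-vein injection. A scrambled-peptide (non-targeting) conjugate served as control, and dye-labelled conjugates were normalised to equal fluorescence by UV-Vis. At 2 h and 6 h mice were euthanised. Hearts, lungs, livers, spleens and kidneys were imaged ex vivo and average radiance quantified.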

HUVECs [7] = assay: Western blotting of VEGF, p-eNOS, eNOS; format: cell-based, human; settings: H2O2 treated HUVECs, immunoblot; n = 3
Method in brief: (§1)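 Lysates from HUVECs or H9c2 cells were protein-quantified by BCA. Equal amounts were run on SDS-PAGE and transferred to PVDF. Membranes were blocked with 5% non-fat milk and probed with primary and secondary antibodies. Bands were detected by ECL chemiluminescence and quantified by densitometry. n = 3.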

HUVECs [8] = assay: Intracellular ROS, NO and RNS probes in HUVECs; format: cell-based, human; settings: H2O2 treated HUVECs, O38 probe; n = 5
Method in brief: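 HUVECs (endothelial cell medium, 5% FBS plus growth supplements) were seeded and grown 24 h, then treated 4 h. Cells were stained with BBoxiProbe O38 for NO, imaged by fluorescence microscopy, and mean fluorescence intensity was quantified. Mean ± SEM, n = 5.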

H9c2 cells [9] = assay: Western blotting of oxidative stress, inflammation and apoptosis proteins; format: cell-based; settings: H2O2 treated H9c2 cells, n = 3
Method in brief: as §1

HUVECs [10] = assay: HUVEC survival under oxidative stress; format: cell-based, human; settings: H2O2, calcein-AM/PI staining and CCK-8 assay; n = 5
Method in brief: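 CCK-8: 5 × 10^3 cells/well plated 24 h, then medium with test compound (10 µM equivalent of PBA and/or ISN) and 500 µM H2O2 (PBS control). After 24 h, 10% CCK-8 for 4 h, absorbance at 450 nm. Live/dead: 1 × 10^5 cells/well plated 24 h, treated 24 h, calcein AM/PI stain 30 min, fluorescence imaging, dead/live ratio quantified. n = 5.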

H2O2 treated H9c2 cells [11] = assay: Intracellular NO, O38 probe; format: cell-based; settings: 4 h treatment, n = 5
Method in brief: (§2)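 H9c2 cells cultured 24 h, then exposed to test compound for 4 h. Stained with a fluorescent probe: DHE for ROS, O38 for NO. Fluorescence microscopy, with mean fluorescence intensity taken per image. n = 5.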

cells = assay: NO release from culture medium of cells, Griess assay; format: cell-based; settings: PDCs 10 µM
Method in brief: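 PDCs (10 µM) were incubated with cells pretreated with PBS or H2O2 for 24 h. NO in the culture medium was measured by Griess assay at 0 h and 24 h.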

HUVECs [12] = assay: HUVEC migration; format: cell-based, human; settings: H2O2 treated; scratch assay 24 h and Transwell assay 8 h; n = 5
Method in brief: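 Two formats. Scratch: HUVECs pre-stained with green fluorescent dye and grown to a confluent monolayer. Gap scratched with a pipette tip, then fresh medium with test compound added. Fluorescence images at 0 and 24 h give the percentage of wound area healed. Transwell: 8.0-µm pores, 8 × 10^4 cells in serum-free medium above, 10% FBS medium with test compound below, 8 h. Migrated cells stained with 0.1% crystal violet and counted in five random fields. n = 5.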

MI mice = format: in vivo, C57BL/6 mice
ABTS assay = settings: test kit; n = 3
H9c2 cells [13] = assay: Mitochondria TEM and cellular ATP; format: cell-based
H2O2 treated H9c2 cells [14] = assay: Intracellular ROS, DHE probe; format: cell-based; settings: DHE staining, 4 h treatment, n = 5
Method in brief: as §2

[15] = immunofluorescence, 28 days after MI, n = 4

CSTSMLKAC [CTP-PBA]
apoptosis percentage (H9c2 cells [1]): 20.3%
intracellular concentration of peroxynitrite (ONOO-) / RNS (H2O2 treated H9c2 cells [2]): downregulation of RNS inside cells
viability of H9c2 challenged with H2O2 (H9c2 cells [3]): only partially restored the viability of H9c2
mitochondrial membrane potential (H2O2-treated H9c2 cells): limited effects

CSTSMLKAC [CTP-PBA-ISN]
tube formation (pseudopod length, number of junction, degree of branch) (HUVECs [4]): facilitated recovery in pseudopod length, number of junction and degree of branch
free radical clearance, DPPH assay (DPPH assay): dose-dependent manner
diameter of spherical nanoaggregates [5]: 47 ± 4 nm
apoptosis percentage (H9c2 cells [1]): 15.6%
accumulation in other organs ([6]; sham and MI animals, extended time after injections, n = 3): accumulated in the kidneys, livers, and lungs
expression of VEGF and p-eNOS/eNOS ratio (HUVECs [7]): remarkably upregulated
intracellular NO delivery (HUVECs [8]): maximizing intracellular NO delivery
TNF-α and IL-6 protein expression (H9c2 cells [9]; immunoblot): capably reversed such elevation
intracellular expression of Nrf2, HO-1 and NQO-1 (H9c2 cells [9]; immunoblot): downregulated intracellular expression of Nrf2, HO-1 and NQO-1
expression of BAX, Caspase3 and Bcl-2 (H9c2 cells [9]; western blotting): most effective in downregulation of apoptosis proteins (BAX, Caspase3) and upregulation of anti-apoptosis protein (Bcl-2)
bio-viability and apoptosis of HUVECs under oxidative stress (HUVECs [10]): most effective in maintaining bio-viability and inhibiting apoptosis
intracellular level of NO (H2O2 treated H9c2 cells [11]): significantly increased the intracellular level of NO
NO concentration in culture medium (cells; cells treated with H2O2, 24 h): significantly increased NO concentration
NO release in culture medium (cells; cells without H2O2 treatment, 24 h): moderated NO release
migration of HUVECs (HUVECs [12]): migration to the level similar to those of H2O2-untreated control
intracellular concentration of peroxynitrite (ONOO-) / RNS (H2O2 treated H9c2 cells [2]): did not increase the intracellular concentration of RNS
viability of H9c2 challenged with H2O2 (H9c2 cells [3]): potent preservation of cell survival
fibrotic area and infarct wall thickness (MI mice; Masson's trichrome, 28 days after MI, n = 4): reduced fibrotic area and increased infarct wall thickness
ultrastructure of myocardial mitochondria (MI mice; TEM of tissue slices, 3 days after MI): ameliorated myocardial fiber rupture, mitochondrial damage and increased mitochondrial numbers
apoptosis cardiomyocytes in infarcted myocardial tissue (MI mice; TUNEL staining, 3 days after MI, n = 4): lowest number of apoptosis cardiomyocytes
cross-sectional area of cardiomyocytes (MI mice; WGA staining, 28 days after MI, n = 5): smaller cross-sectional area of cardiomyocytes
OS proteins (NRF2, HO-1, NQO-1) and pro-inflammation cytokines (TNF-α, IL-6) in the heart (MI mice; Western blot, 1 day after MI, n = 3): significant decrease
protein expressions of CS, IDH2 and OGDH in heart tissues (MI mice; immunoblot, 3 days after MI, n = 3): facilitated recovery of these downregulated mitochondria related rate-limiting enzymes
angiogenesis in the border zone of infarct region (CD31+ capillaries, α-SMA+ arterioles) (MI mice; [15]): greatly promoted
macrophage phenotype (CD86 / CD206) (MI mice; [15]): established a M2-dominant macroenvironment
infarct area (MI mice; n = 3): greatly reduced
ROS clearance, ABTS assay (ABTS assay): dose-dependent manner
ATP content (H9c2 cells [13]; H9c2 under H2O2, ATP assay kit, n = 3): increased ATP content
structure of mitochondria (H9c2 cells [13]; H9c2 under H2O2, TEM): preserved the normal structure of mitochondria
cytoplasmic calcium level (H2O2-treated H9c2 cells; Fluo-4 AM staining): reversed the abnormal elevation of cytoplasmic calcium level
mitochondrial membrane potential (H2O2-treated H9c2 cells): potently restored the cross-membrane potential of mitochondria
mitochondrial ROS (H2O2-treated H9c2 cells; MitoSOX staining): most effective in blocking the H2O2-induced overproduction of ROS in mitochondria

O=[N+]([O-])O[C@@H]1CO[C@H]2[C@@H]1OC[C@@H]2O [ISN, isosorbide mononitrate, reference compound]
apoptosis percentage (H9c2 cells [1]): 32.2%
expression of VEGF and p-eNOS/eNOS ratio (HUVECs [7]): nor did it reverse the downregulated expression of angiogenesis-related proteins
intracellular level of NO (H2O2 treated H9c2 cells [11]): significantly increased the intracellular level of NO
migration of HUVECs (HUVECs [12]): barely promoted the H2O2-inhibited migration of HUVECs
intracellular concentration of peroxynitrite (ONOO-) / RNS (H2O2 treated H9c2 cells [2]): dramatically elevated the intracellular concentration of peroxynitrite
viability of H9c2 challenged with H2O2 (H9c2 cells [3]): increased the loss of myocytes
intracellular ROS level (H2O2 treated H9c2 cells [14]): did not change the level of ROS inside cells
ROS in heart tissue (MI mice; DHE staining, day 1 after MI, i.v. 200 µg/kg equivalent of ISN, n = 4): little effects on tissue abundance of ROS
RNS in heart tissue (MI mice; O56 staining, day 1 after MI, i.v. 200 µg/kg equivalent of ISN, n = 4): promoted vast generation of RNS
angiogenesis in the border zone of infarct region (CD31+ capillaries, α-SMA+ arterioles) (MI mice; [15]): didn’t have any effects of neovascularization
mitochondrial membrane potential (H2O2-treated H9c2 cells): negligible influence on the restoration of mitochondrial membrane potential

OCc1ccc(O)cc1 [4-HBA, 4-hydroxybenzyl alcohol]
intracellular ROS level (H2O2 treated H9c2 cells [14]): mitigate intracellular ROS in a concentration-dependent manner

CSTSMLKAC [Cy5.5-CTP-PBA-ISN]
fluorescent signal of infarcted hearts ([6]; MI mice, 2 h after injection via tail veins, ex vivo imaging): bright fluorescent signal
